KCNQ1 block – blocks the human KCNQ1 potassium channel | CHO-K1 KCNQ1, FluxOR thallium flux fluorescence; active compounds read high | B-score at 10 µM | 310,000 tested, 1.3% active;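 active means compounds whose thallium flux B-score, printed positive for inhibition, exceeds three library SD while starting fluorescence stays within three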;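 further: channel opened by potassium depolarization with thallium stimulus after 20 min compound exposure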
Target sequence (P51787 whole entry, looked up): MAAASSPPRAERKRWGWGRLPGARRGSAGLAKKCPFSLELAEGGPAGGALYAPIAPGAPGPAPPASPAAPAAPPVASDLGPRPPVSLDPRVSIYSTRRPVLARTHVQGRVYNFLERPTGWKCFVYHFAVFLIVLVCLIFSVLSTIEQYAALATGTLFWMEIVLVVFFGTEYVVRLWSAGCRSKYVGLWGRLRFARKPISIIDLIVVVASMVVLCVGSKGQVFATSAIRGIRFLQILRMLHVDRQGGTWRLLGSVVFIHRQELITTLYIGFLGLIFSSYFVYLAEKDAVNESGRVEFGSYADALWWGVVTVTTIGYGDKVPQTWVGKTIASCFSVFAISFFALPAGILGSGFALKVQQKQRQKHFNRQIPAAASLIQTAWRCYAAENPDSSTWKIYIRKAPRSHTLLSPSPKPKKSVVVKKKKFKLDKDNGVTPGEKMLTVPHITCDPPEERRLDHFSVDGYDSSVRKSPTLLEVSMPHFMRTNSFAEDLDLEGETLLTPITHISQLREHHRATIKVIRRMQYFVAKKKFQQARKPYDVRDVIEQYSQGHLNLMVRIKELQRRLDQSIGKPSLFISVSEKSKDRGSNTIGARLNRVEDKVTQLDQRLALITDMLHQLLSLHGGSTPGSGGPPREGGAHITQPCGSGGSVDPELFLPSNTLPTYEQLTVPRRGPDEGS
KCNK9 inh – human KCNK9 channel inhibition; B-score at 10 µM; 310,000 tested, 1.2% active; Q9NPC2; AID 488922; HEK293 KCNK9, FluxOR thallium flux fluorescence; active compounds read low;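 active means ratio B-score over 3 SD below the library mean, with starting fluorescence within 5 SD of its mean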;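 further: negative B-score means less thallium flux so channel inhibition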
KCNK3 block – human KCNK3 channel inhibition, primary screen; O14649; CHO-KCNK3 thallium flux, FluxOR fluorescence; active compounds read low; B-score at 10 µM; 340,000 tested, 0.84% active;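 active means B-score under library mean minus 4 SD, starting fluorescence ratio at most library mean plus 5 SD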;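 further: more negative B-score means stronger inhibition of thallium flux through KCNK3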
hERG protect – shields human hERG channel from block by proarrhythmic agents | Q12809 | 310,000 tested, 0.51% active | AID 1511 | CHO-hERG, FluxOR thallium flux, dofetilide IC70 present | activation (rescue from dofetilide block), less the hit threshold, % at 10 µM;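 active means activation above the mean of controls blocked by dofetilide plus 5 SD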;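 further: thallium influx through hERG after potassium depolarization seen as dye fluorescence rise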
KCNQ1 act – potentiators or activators of human KCNQ1 potassium channel. AID 2648. 310,000 tested, 0.35% active. B-score at 10 µM. CHO-K1 KCNQ1, thallium flux FluxOR fluorescence; active compounds read high. P51787;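 active means fluorescence ratio B-score, a plate-corrected score, at least three library SD, with initial intensity B-score within 5 SD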
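Doses: Single concentration per compound, DMSO matched to controls | Test system: KCNQ1-transfected CHO-K1 cells | Timing: 90 min dye loading and 20 min compound exposure, both at room temperature | Measured by: Kinetic FluxOR thallium fluorescence, 10-s 1-Hz baseline, 110-s post-stimulus read | Medium: Assay buffer with matched DMSO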
KCNQ1 block val – confirmation of human KCNQ1 potassium channel inhibitors. shares compounds with KCNQ1 block. KCNQ1 cell line, FluxOR thallium flux fluorescence. 1,600 tested, 93% active. inhibition, % at 10 µM;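 active means primary screen active, with duplicate mean exceeding buffer control mean plus 3 SD of buffer wells, cut at about 28% in these data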;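 further: 0% = buffer control ratio and 100% = XE991 inhibitor control ratio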
CHO Tl flux – activity in parental CHO cells lacking KCNQ1. parental CHO-K1, FluxOR thallium flux fluorescence ratio; active compounds read low; zero means no signal rise above baseline. AID 588366. 1,600 tested, 21% active. fluorescence ratio (Tl flux) at 10 µM. shares compounds with KCNQ1 block;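 active means mean of duplicate thallium-flux fluorescence ratios in parental host cells more than 5 SD below the buffer control mean, cut at about 0.38 in these data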;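 further: ratio is peak minus minimum fluorescence divided by baseline fluorescence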
KCNQ1 ephys val – human KCNQ1 inhibition validated by electrophysiology; KCNQ1-CHO cells, automated patch clamp current; shares compounds with KCNQ1 block; calls only at 10 µM; 490 tested, 20% active;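 active means KCNQ1 current drop exceeding 3 SD of negative control wells, seen in both duplicate runs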;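 further: steady state current during a 2 s step from -80 to +40 mV; negative values mean current inhibition and positive values mean potentiation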
KCNQ2 spec – KCNQ1 inhibitor that also blocks rat KCNQ2 channel; shares compounds with KCNQ1 block; KCNQ2 cells, FluxOR thallium flux fluorescence; inhibition, % at 10 µM; 1,600 tested, 71% active; AID 651746;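 active means mean percent inhibition of the KCNQ2 thallium signal more than 5 SD above the buffer-only control wells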;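 further: KCNQ2 expressed in CHO cells; 0% = buffer control wells and 100% = XE-991 inhibitor control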
KCNQ1-KCNE1 inh – selectivity of KCNQ1 inhibitors: inhibition of human KCNQ1/KCNE1 channel. shares compounds with KCNQ1 block. KCNQ1/KCNE1 cells, FluxOR thallium flux fluorescence. inhibition, % at 10 µM. 1,600 tested, 77% active;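 active means mean percent inhibition of duplicate wells above the buffer-only control mean plus 3 SD of those controls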;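 further: 0% = buffer only wells and 100% = XE-991 inhibitor control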
* marks the source's active call; other numbers are inactive results; i = inactive; / = not tested or not shown; + = active, no number. Rows were chosen to be rich in hits. Some 3.1% of all compounds tested hit in one or more screens of this group.

SMILES	KCNQ1 block	KCNK9 inh	KCNK3 block	hERG protect	KCNQ1 act	KCNQ1 block val	CHO Tl flux	KCNQ2 spec	KCNQ1-KCNE1 inh	others
Cc1cc(S(=O)(=O)NCCC2=CCCCC2)ccc1Br	7*	i	i	-11	i	0	0.45	68%*	82%*
CCn1c(=O)c([N+](=O)[O-])c(N2CCN(Cc3ccc4c(c3)OCO4)CC2)c2ccccc21	i	i	i	-2	i	/	/	/	/
Fc1ccc2nc(Nc3nc4c(F)cccc4s3)sc2c1	i	i	i	0	46*	/	/	/	/
Cc1sc(NC(=O)CSc2ncn(-c3ccccc3)n2)nc1-c1ccccc1	6*	i	i	-2	i	32*	0.48	77%*	i
CCc1c(C2(O)CCCCC2)[nH]c2c(C(=O)OC)cc(Cl)cc12	6*	i	i	-7	i	126*	0.38*	120%*	123%*
CC1=NN(c2ccc(C)cc2)C(=O)/C1=C/c1ccc(-c2cc([N+](=O)[O-])ccc2O)o1	i	i	i	-3	i	/	/	/	/
S=C(NCCSCc1ccc(Cl)cc1Cl)Nc1ccccc1	6*	i	i	-10	i	48*	0.41	111%*	36%*
Cc1cccc(C)c1NC(=O)N1CCC(n2cnc3ccccc32)CC1	i	i	i	-17	i	/	/	/	/
CCC1CCCCN1S(=O)(=O)c1ccc(NC(=O)c2snnc2C)cc1 (configuration not stated)	i	i	i	-10	i	/	/	/	/
COc1ccc(S(=O)(=O)NCc2ccc(C(=O)N3CCN(Cc4ccccc4)CC3)cc2)cc1	i	i	i	-7	i	/	/	/	/
Cc1ccc2nc(C(=O)N3CCc4c([nH]c5ccccc45)C3c3ccccn3)cn2c1 (configuration not stated)	i	i	i	-4	i	/	/	/	/
COc1ccccc1CNC(=O)C(C)n1nc(C)n2c(cc3occc32)c1=O (configuration not stated)	i	i	i	-8	i	/	/	/	/
CC(NC(=O)Nc1ccc(Cl)c(Cl)c1)C(c1ccccc1)N1CCOCC1 (configuration not stated)	9*	i	i	-13	i	105*	0.41	81%*	79%*	KCNQ1 ephys val=+
CCC1(C)Cc2ccccc2-c2nc(-c3ccccc3)oc(=O)c21 (configuration not stated)	8*	i	i	-13	i	92*	0.49	102%*	104%*	KCNQ1 ephys val=i
O=S(=O)(c1cccc(NC(=S)Nc2ccc(Br)cc2Cl)c1)N1CCOCC1	9*	i	i	-10	i	0	0.56	i	i
O=S(=O)(NCCC1=CCCCC1)c1ccc(OC(F)(F)F)cc1	6*	i	i	-6	i	56*	0.43	68%*	58%*
O=C(Nc1ccc(F)cc1)c1ccccc1NS(=O)(=O)N1CCCC1	7*	i	i	-10	i	82*	0.54	67%*	i
O=[N+]([O-])c1ccc(COc2ccccc2CN2CCCCC2)cc1	/	/	i	/	/	/	/	/	/
CCn1cc(C=C2C(=O)c3ccccc3C2=O)c2ccccc21	i	i	i	-6	i	/	/	/	/
O=C(Nc1cccc(F)c1)N(Cc1ccc(Cl)cc1)CC(O)C(F)(F)F (configuration not stated)	8*	i	i	-12	i	72*	0.51	i	56%*
Cc1ccc(C(c2cc(Br)ccc2O)N2CCSCC2)cc1 (configuration not stated)	7*	i	i	-7	i	122*	0.42	107%*	136%*
Cc1c(-c2cc[n+]([O-])cc2)oc2ccc(Br)cc2c1=O	i	i	/	4.9*	i	/	/	/	/
O=C(Cc1ccccc1)NNC(=O)c1ccccc1C(=O)O	i	i	i	-8	i	/	/	/	/
Cc1cc(Br)ccc1NC(=O)c1sc2ncnc(N3CCN(c4ccccn4)CC3)c2c1C	6*	i	i	-17	i	89*	0.44	104%*	82%*	KCNQ1 ephys val=i
CCc1ccc(NC(=O)C(=O)NCCOc2ccccc2Cl)cc1	i	i	i	-11	i	/	/	/	/
SMILES	KCNQ1 block	KCNK9 inh	KCNK3 block	hERG protect	KCNQ1 act	KCNQ1 block val	CHO Tl flux	KCNQ2 spec	KCNQ1-KCNE1 inh	others
COc1ccc(CN2CCN(Cc3ccc(C(F)(F)F)cc3)CC2)c(OC)c1	i	i	i	-10	i	/	/	/	/
CCOC(=O)c1ccc(N=c2sc(C(=O)OC)cc(=O)n2CCCN2CCOCC2)cc1	i	i	i	-17	i	/	/	/	/
O=S(=O)(Nc1nc2ccccc2nc1N1CCN(c2ccccc2)CC1)c1ccc(F)cc1	10*	i	i	-6	i	78*	0.39	69%*	62%*
Cc1ccccc1CSCCNC(=S)Nc1ccccc1	8*	i	i	-14	i	62*	0.52	82%*	72%*
CCOc1ccc(N(CC(=O)N2CCC(Cc3ccccc3)CC2)S(C)(=O)=O)cc1	i	i	i	-7	i	/	/	/	/
O=C(Nc1cccc(F)c1)c1ccc(-c2ccccc2Cl)o1	8*	i	i	-15	i	161*	0.31*	119%*	+
COc1ccc(NC(=O)N/C=C/c2ccco2)cc1	i	i	i	-3	i	/	/	/	/
O=C(COC(=O)C1CCC1)NCc1ccc(Cl)cc1Cl	i	i	i	-12	i	/	/	/	/
O=C(C(=O)N1CCN(c2ccc(F)cc2)CC1)c1cn(CC(=O)N2CCOCC2)c2ccccc12	i	i	i	-13	i	/	/	/	/
COC(=O)c1ccc(Cl)c(NC(=O)NC23CC4CC(CC(C4)C2)C3)c1	10*	i	i	-18	i	131*	0.44	108%*	170%*
Cc1ccc2oc3nc(C)c(C(=O)Nc4cccc(C(F)(F)F)c4)cc3c(=O)c2c1	i	i	i	-3	i	/	/	/	/
O=C(OCCc1cc2ccccc2c(=O)o1)c1ccc(F)cc1	/	/	i	/	/	/	/	/	/
